Compound activity as filed in PubChem.
An excerpt weighted towards active compounds, which were near 2.6% of everything screened.
Rin1 Abl inh: inhibitors of human Rin1-Abl protein interaction. inhibition, % at 7.35 µM. AID 588664. TR-FRET Rin1/Abl binding, biochemical. 0.4% of 360,000 active; in the data active = inhibition above about 5%, passing the limit was not always enough
T cell modulator: modulates CD8 T cell binding to vesicles | 2C CD8+ T cell-vesicle binding, flow cytometry; hits give low values | response (vesicle binding), % at 7 µM | 0.068% of 330,000 active;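 active = response, share of CD8 T cells binding vesicles, and their 90th percentile fluorescence all below set limits, cut at about 80% in these data, passing the limit was not always enough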;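 also: values below 100% mean blocked vesicle binding to the CD8+ T cells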
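Assay system: 2C TCR transgenic mouse naive CD8+ T cells, MACS-purified | Read-out: CD8+ gate FL2 mean fluorescence as % of same-row positive control | Signal: High-throughput flow cytometry with anti-B7-1 and anti-CD8 staining | Timing: Binding step 1.5 h, 37 °C, antibody labelling 20 min, ice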
SKN-1 block: blocks SKN-1 activity in C. elegans; C. elegans VP596 Pgst-4::GFP/RFP ratio, acrylamide-induced, 24 h; inhibition, % at 21.8 µM; 0.49% of 360,000 active; AID 624304;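 active = interference check ratio from 0.5 to 1.5 plus GFP to RFP signal ratio inhibition reaching or exceeding a fixed threshold, cut at about 30% in these data, passing the limit was not always enough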
Rce1 inh: blocks yeast Ras-converting enzyme; Q03530; yeast membranes, quenched prenylated peptide cleavage fluorescence; calls only; 0.27% of 290,000 active; AID 2563;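 active = fall in fluorescence gain of 50% or more versus controls, with final raw signal at or below 3038400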;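 also: plate controls were neutral control wells for no effect and wells lacking membranes for full effect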
Myeloid diff 2: compounds promoting myeloid differentiation. calls only at 10 µM. 1% of 360,000 active. ER-HoxA9 myeloid progenitors, lysozyme-GFP differentiation, flow cytometry;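 active = normalized GFP-positive differentiation at or above the plate's own cutoff, the solvent-only control mean plus 3 SD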;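 also: cells exposed to compound for four days before flow analysis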
GRK2 inh: blocks RNA aptamer binding to human GRK2; P25098; bead flow cytometry, FAM-aptamer displacement from GRK2; inhibition of aptamer binding, % at 10 µM; 0.59% of 330,000 active; AID 488847;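 active = inhibition of aptamer binding above 40%, roughly 3 SD of noise, on plates passing a quality check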;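 also: median bead fluorescence of bound FAM aptamer so fluorescent compounds give negative values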
* hit, by the source's call; i = inactive; ? = inconclusive; / = no result shown; + = active, no number.

SMILES | Rin1 Abl inh | T cell modulator | SKN-1 block | Rce1 inh | Myeloid diff 2 | GRK2 inh
Cc1nnn(-c2nonc2N)c1C(=O)N/N=C/c1cccc2ccccc12 | -0.1 | 358.1 | -2.4 | + | i | 0.0
NC(=O)[C@@H]1CC2(CC(c3cccc(NC(=O)CC(c4ccccc4)c4ccccc4)c3)=NO2)CN1C(=O)c1ccc(Cl)cc1 (some centres undefined) | 3.5 | 292.8 | 8.5 | + | i | 0.0
Cc1cccc(NC(=O)Nc2c(C)[nH]c(=O)[nH]c2=O)c1C | -2.6 | 292.1 | -0.5 | i | i | 0.0
Cc1ccc(Cl)cc1N1CCN(C(=O)c2cc3c(=O)n(C)c4ccccc4c3n2C)CC1 | -1.4 | 64.4 | 28.1 | i | + | 7.0
O=C(NCCc1nc(-c2ccccc2Cl)no1)c1ccccc1 | 1.6 | 359.7 | -7.3 | i | i | 0.0
COc1cccc(NC(=S)/C(=C(\[O-])c2ccc(C)c([N+](=O)[O-])c2)[n+]2ccccc2)c1 | -1.6 | 420.7 | 11.7 | i | + | 0.0
O=C(NCc1ccc(OC(F)(F)F)cc1)c1cccc2c1C(=O)c1ccc(N3CCCC3)cc1S2(=O)=O | 3.2 | 275.6 | 9.6 | / | + | 16.0
Fc1ccccc1NC(=S)NN(Cc1ccccc1)c1ccccc1 | -1.1 | 163.3 | 39.4* | i | i | 0.0
O=C(COC(=O)CCNS(=O)(=O)c1ccccc1)Nc1ccc(OC(F)F)cc1 | 0.4 | 410.7 | 45.1* | / | i | 1.0
COc1ccc(CCNC(=S)NCCc2ccc(OC)c(OC)c2)cc1OC | -4.4 | 66.0* | -2.9 | i | i | 1.0
Cc1ccc(OCCn2c3ccccc3n3nc(C)c(=O)nc23)cc1 | -0.2 | 397.6 | -5.3 | + | i | 2.0
CCCS(=O)(=O)N1CCCC(C(=O)NCc2cccnc2)C1 (centres undefined) | 1.2 | 183.3 | 4.5 | i | i | 0.0
O=C(Oc1cccc2cccnc12)c1cccs1 | 2.1 | 162.3 | -12.1 | i | + | 2.0
O=C(C[C@@H]1C/C=C\C[C@@H](Cc2ccc(F)cc2)C(=O)OCCNC1=O)NCCO | 1.3 | 203.2 | 9.3 | / | i | 0.0
CCCC(=O)Nc1cc(-c2nn(C)c(=O)c3ccccc23)ccc1N1CCOCC1 | 2.5 | 312.8 | -20.2 | i | i | 0.0
CC(Oc1ccc(Cl)cc1)c1ccnn1S(=O)(=O)c1ccccc1 (centres undefined) | 0.4 | 266.4 | 2.2 | / | i | 0.0
CN(C)CCn1c2c(c(SCC(=O)Nc3ccc4c(c3)OCCO4)nc1=O)CCCC2 | 2.0 | 287.4 | -3.4 | i | i | 2.0
CCCSc1ccc([C@@H]2[C@@H]3C(=O)N(C)C(=O)[C@@H]3[C@]3(C(=O)OC)CCCCN23)cc1OC | 3.0 | 684.1 | -3.2 | i | i | 0.0
Cc1sc(N/N=C/c2cccnc2)nc1-c1ccc(Cl)cc1 | 3.3 | 216.8 | 35.3* | i | i | 0.0
CC(C)(C)[C@H]1COC(=O)[C@H](NC(=O)OCC2c3ccccc3-c3ccccc32)C/C=C\C[C@@H](CC(=O)N[C@H](CO)Cc2ccccc2)C(=O)N1 | 2.8 | 264.3 | -22.4 | / | i | 97.0*
COc1ccc(Nc2nc(-c3ccc(OC)cc3)cs2)cc1 | 3.3 | 281.6 | 7.0 | i | i | 0.0
Cc1ccc(NS(=O)(=O)c2cccc(C(=O)N3CCCCC3)c2)cc1 | -3.5 | 302.5 | 1.3 | / | i | 1.0
O=C(O)c1cccc2c1-c1ccc(Cl)cc1C2=O | -4.0 | / | -2.1 | / | i | /
CC(C)C(NC(=O)c1ccco1)C(=O)NCC(c1ccco1)N1CCCCC1 (centres undefined) | 1.4 | 366.7 | -10.7 | + | i | 0.0
c1ccc2cc(N3CCCCC3)ccc2c1 | 2.7 | / | 34.3 | / | i | /
SMILES | Rin1 Abl inh | T cell modulator | SKN-1 block | Rce1 inh | Myeloid diff 2 | GRK2 inh
CC(/C=C/c1ccc(O)cc1)=N/O | 2.9 | 290.6 | 1.9 | i | + | 0.0
O=C(NNC(=O)c1ccccc1-n1cccc1)c1ccc(Cl)cc1 | -4.0 | 313.5 | 37.0* | i | i | 0.0
C[C@]12c3[nH]c4cc(-c5ccco5)ccc4c3CCN1C(=O)[C@@H](CC(=O)NCCN1CCOCC1)C[C@@H]2C(=O)N1CCOCC1 | -6.1 | / | -3.3 | / | + | 0.0
Cc1ccc(S(=O)(=O)C(C#N)c2nc3ccccc3nc2N2CCCC2)cc1 (centres undefined) | -1.0 | 432.4 | 18.7 | i | + | 2.0
O=C(c1cccs1)c1ccc(-c2cccs2)s1 | -6.7 | 381.6 | 61.8* | i | i | 7.0
O=[N+]([O-])c1cccc(Nc2c([N+](=O)[O-])ccc3nonc23)c1 | 1.9 | 89.7 | -13.9 | i | + | 2.0
O=C(O)c1cc(O)c2c(c1)[C@@H]([C@H]1c3cc(C(=O)O)cc(O)c3C(=O)c3c(O[C@@H]4O[C@H](CO)[C@@H](O)[C@H](O)[C@H]4O)cccc31)c1cccc(OC3O[C@H](CO)[C@@H](O)[C@H](O)[C@H]3O)c1C2=O (some centres undefined) | 8.3 | 469.6 | -3.2 | i | i | 97.0*
Cc1[nH]c2ccccc2c1C(=O)C(=O)NCc1ccco1 | 1.6 | 479.1 | 5.5 | i | i | 2.0
O=C(c1ccccc1)N(Cc1ccc(F)cc1)Cc1nc2ccccc2c(=O)[nH]1 | 2.0 | 357.3 | -7.6 | / | i | 1.0
Clc1ccc(CNc2ncnc3[nH]ncc23)c(Cl)c1 | 1.0 | / | 4.0 | / | i | /
Cn1c(CNC(=O)CNS(=O)(=O)c2ccccc2)cc(=O)n(C)c1=O | -0.8 | 191.6 | 5.9 | i | i | 0.0
CN1CCN(/N=C/c2ccc(OCc3ccccc3)cc2)CC1 | -0.5 | i | 50.5* | i | ? | 0.0
CC(C(=O)c1ccc(Br)cc1)[n+]1cccc2ccccc21 (centres undefined) | -1.9 | 166.5 | 37.1 | i | + | 0.0
O=C(N/N=C/c1ccc(OC(F)F)cc1)c1cccc(S(=O)(=O)N2CCOCC2)c1 | -4.9 | i | -4.2 | i | i | 4.0
O=C(NCc1cccc(F)c1)c1cccc2c1C(=O)c1ccc(N3CCC(Cc4ccccc4)CC3)cc1S2(=O)=O | -0.6 | 353.6 | -0.6 | / | + | 1.0
COc1cc(NS(=O)(=O)c2ccc(NC(=O)c3cccnc3)cc2)ncn1 | -2.0 | i | -7.3 | i | ? | 1.0
Cc1cc(C)n2cc(CSCC(=O)O)nc2n1 | 2.0 | 273.0 | -3.4 | + | i | 1.0
CN(C)/C=C/C(=O)/C=C/c1ccc(Cl)cc1 | 3.7 | 169.2 | 2.6 | i | i | 2.0
Cc1nnc2c3ccccc3ccn12 | 2.0 | / | 1.0 | / | / | /
COc1ccc(C(=O)NC2CCCc3c2cnn3-c2cc(F)cc(F)c2)c(OC)c1OC (centres undefined) | 1.7 | 86.9 | 5.9 | i | i | 0.0
COc1ccc(Nc2nc(-c3c[nH]c4ccccc34)cs2)cc1 | 1.7 | 425.7 | 4.0 | i | + | 0.0
Cc1cccc2cc(C#N)c(NCCNS(=O)(=O)c3ccc4c(c3)OCCO4)nc12 | -3.1 | 702.9 | -14.9 | i | + | 0.0
COc1cc(-c2nc3cc(C)ccn3c2NC2CCCCC2)ccc1-c1ccc(C(C)=O)cc1 | -2.1 | 518.7 | 8.8 | i | + | 0.0
